Source: ChEMBL document CHEMBL5058577, “EUbOPEN Chemogenomics Library 2 (Multiplex)” (2022)

System: Fibroblast
Experiment: Multiplex assay against human fibroblast
Format: toxicity, cell-based
Method in brief: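 Four dyes were applied at seeding to live cells: Hoechst33342, BioTracker Green Microtubule Cytoskeleton Dye, MitoTracker Red and Annexin V Alexa Fluor 680. Imaging after compound addition used a CQ1 microscope at 37°C and 5% CO2. CellPathfinder machine-learning gating then sorted cells into Hoechst high-intensity objects or normal cells, normal cells into healthy, pyknosed or fragmented nuclei, and pyknosed cells into mitotic or apoptotic, with tubulin, mitochondrial-mass and membrane-permeability phenotypes given as per cents of healthy-nucleus cells.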

[1] = 12 h, 1 µM, compound concentration 1 uM, replicate 1
[2] = 12 h, 1 µM, compound concentration 1 uM, replicate 2
[3] = 12 h, 10 µM, compound concentration 10 uM, replicate 1
[4] = 12 h, 10 µM, compound concentration 10 uM, replicate 2
[5] = 24 h, 1 µM, compound concentration 1 uM, replicate 1
[6] = 24 h, 1 µM, compound concentration 1 uM, replicate 2
[7] = 24 h, 10 µM, compound concentration 10 uM, replicate 1
[8] = 24 h, 10 µM, compound concentration 10 uM, replicate 2
[9] = 48 h, 1 µM, compound concentration 1 uM, replicate 1
[10] = 48 h, 1 µM, compound concentration 1 uM, replicate 2
[11] = 48 h, 10 µM, compound concentration 10 uM, replicate 1
[12] = 48 h, 10 µM, compound concentration 10 uM, replicate 2

CC(/C=C1\SC(=S)N(CCCC(=O)Nc2ccc(C(=O)O)c(O)c2)C1=O)=C\c1ccccc1
Population Apoptotic (%) [1]: 50%
Population Fragmented Nuclei (%) [1]: 14%
Population Healthy Nuclei (%) [1]: 71%
Population Hoechst High Intensity Objects (%) [1]: 2%
Population Membrane Permeable-Phenotype (%) [1]: 0%
Population Mitochondria Different-Phenotype (%) [1]: 2%
Population Mitotic Cells (%) [1]: 50%
Population Normal (%) [1]: 97%
Population Pyknosed Nuclei (%) [1]: 13%
Population Tubulin-Different-Phenotype (%) [1]: 28%
Total Cell Count [1]: 206
Population Apoptotic (%) [2]: 33%
Population Fragmented Nuclei (%) [2]: 19%
Population Healthy Nuclei (%) [2]: 60%
Population Hoechst High Intensity Objects (%) [2]: 3%
Population Membrane Permeable-Phenotype (%) [2]: 13%
Population Mitochondria Different-Phenotype (%) [2]: 9%
Population Mitotic Cells (%) [2]: 66%
Population Normal (%) [2]: 96%
Population Pyknosed Nuclei (%) [2]: 19%
Population Tubulin-Different-Phenotype (%) [2]: 54%
Total Cell Count [2]: 157
Population Apoptotic (%) [3]: 56%
Population Fragmented Nuclei (%) [3]: 15%
Population Healthy Nuclei (%) [3]: 70%
Population Hoechst High Intensity Objects (%) [3]: 2%
Population Membrane Permeable-Phenotype (%) [3]: 0%
Population Mitochondria Different-Phenotype (%) [3]: 5%
Population Mitotic Cells (%) [3]: 43%
Population Normal (%) [3]: 97%
Population Pyknosed Nuclei (%) [3]: 13%
Population Tubulin-Different-Phenotype (%) [3]: 44%
Total Cell Count [3]: 123
Population Apoptotic (%) [4]: 40%
Population Fragmented Nuclei (%) [4]: 19%
Population Healthy Nuclei (%) [4]: 48%
Population Hoechst High Intensity Objects (%) [4]: 4%
Population Membrane Permeable-Phenotype (%) [4]: 8%
Population Mitotic Cells (%) [4]: 59%
Population Normal (%) [4]: 95%
Population Pyknosed Nuclei (%) [4]: 31%
Population Tubulin-Different-Phenotype (%) [4]: 54%
Total Cell Count [4]: 122
Population Apoptotic (%) [5]: 54%
Population Fragmented Nuclei (%) [5]: 17%
Population Healthy Nuclei (%) [5]: 72%
Population Hoechst High Intensity Objects (%) [5]: 1%
Population Membrane Permeable-Phenotype (%) [5]: 2%
Population Mitochondria Different-Phenotype (%) [5]: 4%
Population Mitotic Cells (%) [5]: 45%
Population Normal (%) [5]: 98%
Population Pyknosed Nuclei (%) [5]: 10%
Population Tubulin-Different-Phenotype (%) [5]: 25%
Total Cell Count [5]: 208
Population Apoptotic (%) [6]: 33%
Population Healthy Nuclei (%) [6]: 63%
Population Hoechst High Intensity Objects (%) [6]: 2%
Population Membrane Permeable-Phenotype (%) [6]: 5%
Population Mitochondria Different-Phenotype (%) [6]: 12%
Population Mitotic Cells (%) [6]: 66%
Population Normal (%) [6]: 97%
Population Pyknosed Nuclei (%) [6]: 19%
Population Tubulin-Different-Phenotype (%) [6]: 44%
Total Cell Count [6]: 144
Population Apoptotic (%) [7]: 66%
Population Fragmented Nuclei (%) [7]: 11%
Population Healthy Nuclei (%) [7]: 81%
Population Hoechst High Intensity Objects (%) [7]: 0%
Population Membrane Permeable-Phenotype (%) [7]: 0%
Population Mitochondria Different-Phenotype (%) [7]: 4%
Population Mitotic Cells (%) [7]: 33%
Population Normal (%) [7]: 99%
Population Pyknosed Nuclei (%) [7]: 7%
Population Tubulin-Different-Phenotype (%) [7]: 25%
Total Cell Count [7]: 119
Population Apoptotic (%) [8]: 53%
Population Fragmented Nuclei (%) [8]: 20%
Population Healthy Nuclei (%) [8]: 53%
Population Hoechst High Intensity Objects (%) [8]: 4%
Population Membrane Permeable-Phenotype (%) [8]: 11%
Population Mitotic Cells (%) [8]: 46%
Population Normal (%) [8]: 95%
Population Pyknosed Nuclei (%) [8]: 26%
Population Tubulin-Different-Phenotype (%) [8]: 70%
Total Cell Count [8]: 120
Population Apoptotic (%) [9]: 78%
Population Fragmented Nuclei (%) [9]: 24%
Population Healthy Nuclei (%) [9]: 66%
Population Hoechst High Intensity Objects (%) [9]: 3%
Population Membrane Permeable-Phenotype (%) [9]: 1%
Population Mitochondria Different-Phenotype (%) [9]: 2%
Population Mitotic Cells (%) [9]: 21%
Population Normal (%) [9]: 96%
Population Pyknosed Nuclei (%) [9]: 9%
Population Tubulin-Different-Phenotype (%) [9]: 31%
Total Cell Count [9]: 216
Population Apoptotic (%) [10]: 45%
Population Fragmented Nuclei (%) [10]: 29%
Population Healthy Nuclei (%) [10]: 56%
Population Hoechst High Intensity Objects (%) [10]: 1%
Population Membrane Permeable-Phenotype (%) [10]: 7%
Population Mitochondria Different-Phenotype (%) [10]: 6%
Population Mitotic Cells (%) [10]: 54%
Population Normal (%) [10]: 98%
Population Pyknosed Nuclei (%) [10]: 14%
Population Tubulin-Different-Phenotype (%) [10]: 44%
Total Cell Count [10]: 159
Population Apoptotic (%) [11]: 46%
Population Fragmented Nuclei (%) [11]: 18%
Population Healthy Nuclei (%) [11]: 69%
Population Hoechst High Intensity Objects (%) [11]: 0%
Population Membrane Permeable-Phenotype (%) [11]: 0%
Population Mitochondria Different-Phenotype (%) [11]: 1%
Population Mitotic Cells (%) [11]: 53%
Population Normal (%) [11]: 100%
Population Pyknosed Nuclei (%) [11]: 12%
Population Tubulin-Different-Phenotype (%) [11]: 33%
Total Cell Count [11]: 124
Population Apoptotic (%) [12]: 59%
Population Fragmented Nuclei (%) [12]: 34%
Population Healthy Nuclei (%) [12]: 46%
Population Hoechst High Intensity Objects (%) [12]: 3%
Population Membrane Permeable-Phenotype (%) [12]: 5%
Population Mitochondria Different-Phenotype (%) [12]: 5%
Population Mitotic Cells (%) [12]: 40%
Population Normal (%) [12]: 96%
Population Pyknosed Nuclei (%) [12]: 19%
Population Tubulin-Different-Phenotype (%) [12]: 58%
Total Cell Count [12]: 118
